We go through 71 compounds from ChEMBL document CHEMBL4513216, “Probing the Open Global Health Chemical Diversity Library for Multistage-Active Starting Points for Next-Generation Antimalarials” (ACS Infect Dis, 2020).

This series in a line: Toxicity liver stage against HepG2, at 10uM. In kind it is cell-based. The arrangement: test concentration 10 uM, cell line HepG2-A16-CD81EGFP. The conditions noted are these: human, HepG2-A16-CD81EGFP cells; read-out: INHIBITION
The gist of the method:
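Uninfected HepG2-A16-CD81EGFP cells, 3 × 10^3 per well, 1536-well, plated on prespotted compound at 10 μM final, parasite-free screening media added to match infected plates; puromycin 10 μM positive, DMSO 0.5% negative; run in parallel with 48 h PbLuc assay at 37 °C, 5% CO2; viability by CellTiter-Glo luminescence, normalized to controls.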

Molecules are shown by their SMILES.

For `CC(C)N(CC(N)=O)Cc1csc(C(C)(C)C)n1`, the cytotoxicity at 10 µM was -5.13%. Take `O=C(O)c1nnn(-c2ccccc2)c1-c1ccncc1`: the cytotoxicity at 10 µM turned out to be 2.33%. As for `Cc1nc(O)cc(C2CCN(C(=O)CN(C)c3ccccc3)CC2)n1`, the cytotoxicity at 10 µM was found to be 8.92%. With `Cc1ccc(Cl)cc1NS(=O)(=O)c1cc(C(N)=O)n(C)c1`, the cytotoxicity at 10 µM is 3.8%.

Take `CCCc1n[nH]c(C2CN(CCS(=O)(=O)CC)CCO2)n1` (stereo unspecified): the cytotoxicity at 10 µM was -5.83%. As for `CCN(C1CCN(C(=O)c2cccc(Cl)c2)CC1)S(C)(=O)=O`, the cytotoxicity at 10 µM came out at 0.209%. On to `COCCN1C(=O)CC[C@@H]2[C@H]1CCN2Cc1cccc(C#N)c1`, for which the cytotoxicity at 10 µM is -33.1%. On to `COc1ccc2c(c1)CCN(CCC(=O)O)CC2`, for which the cytotoxicity at 10 µM is -9.21%.

With `Nc1nccnc1C1CN(C(=O)c2cnccn2)CCO1` (stereo unspecified), the cytotoxicity at 10 µM was -9.17%. Then `CO[C@H]1CC[C@H]2[C@H]1OCCN2C(=O)c1nn(C)c2ccccc12`, with 5.33%; and `Cc1nccc(-c2cccc(NCC(=O)N3CCc4sccc4C3)c2)n1`, with 1.06%; and `NC(=O)NCC1CCCCN1C(=O)c1cc(F)cc(F)c1` (stereo unspecified), with -8.15%. In the case of `CN(C)CC1CN(Cc2csc(C3CCCC3)n2)CCO1` (stereo unspecified), the cytotoxicity at 10 µM was -7.32%. Turning to `COc1ncccc1CNC(=O)C1=NN(c2ccccc2)C(=O)CN1`, the cytotoxicity at 10 µM was 2.54%. In the case of `Cc1ncc(CN2CCc3c(nc(-c4ccccn4)[nH]c3=O)C2)n1C` it was -30.1%. `CC(=O)Nc1ncc(S(=O)(=O)Nc2ccc(F)cc2)s1`: the cytotoxicity at 10 µM was 0.976%. `CC(C)Oc1ccc(CN2CCCC(N3CCCC3)C2)cc1CO` (stereo unspecified): the cytotoxicity at 10 µM was 0.271%. Regarding `c1ccc(OCCN2CCN(c3ncnc4[nH]ccc34)CC2)cc1`, the cytotoxicity at 10 µM amounted to 8.64%. As to `CN(Cc1cccnc1)C(=O)NC1CCN(Cc2ccccn2)CC1`, the cytotoxicity at 10 µM is -18.2%.

For `COc1ncc(C)cc1NC(=O)CCc1ccccn1`, the cytotoxicity at 10 µM is -9.58%.

As for `CCC(NCc1ccccn1)c1ccccc1OCC(=O)NC` (stereo unspecified), the cytotoxicity at 10 µM was found to be 11.3%. Regarding `CCOCc1ncn2c1CN(S(=O)(=O)c1cccs1)CCC2`, the cytotoxicity at 10 µM is 9.52%. As for `N#Cc1c2n(c3c(=O)[nH]cnc13)CCCCC2`, the cytotoxicity at 10 µM was 5.5%. For the compound `Cc1nccn1[C@@H]1CC[C@@H](N(C)S(=O)(=O)c2ccc(F)cc2)[C@H]1O`, the cytotoxicity at 10 µM was -0.535%. Then `CC(NC(=O)c1cccnc1N(C)C)c1ccccc1Cl` (stereo unspecified), with -4.97%.

`Cc1ncc(CN2CCOC(CN(C)c3cccnn3)C2)s1` (stereo unspecified): the cytotoxicity at 10 µM worked out at 2.86%. For the compound `CN(Cc1cc(Br)cn1C)C(=O)Cc1cccc(O)c1`, the cytotoxicity at 10 µM was -4.99%. Take `CC(C)(C)c1ncc(C(=O)NCc2ccccc2CN2CCCC2)s1`: the cytotoxicity at 10 µM is -8.98%. As to `O=C(NC1CCCC1)c1nc2c(o1)CN(C(=O)CCO)C2`, the cytotoxicity at 10 µM stood at 5.38%. As for `CCC(C)Oc1ccccc1Cn1cc2[nH]cccc-2c1=O` (stereo unspecified), the cytotoxicity at 10 µM is -0.0261%. Turning to `CC(=O)N1CCN(Cc2csc(-c3cnn(C)c3)n2)CC1`, the cytotoxicity at 10 µM was -1.78%. For `O=C(c1ccncc1)N1CCCn2nnc(Cn3cccn3)c2C1`, the cytotoxicity at 10 µM came out at 6.01%. Take `Cc1ccc(NC2CCN(C(=O)Cc3c(C)nn(C)c3C)CC2)nn1`: the cytotoxicity at 10 µM is -11.9%. Then `CCCSc1nc(N)c(NC(=O)c2ccc(OC)c(OC)c2)c(=O)[nH]1`, with -8.7%; and `Nc1nccc(N2C[C@@H](CN3CCCCC3)[C@@H](CO)C2)n1`, with -2.16%. Take `COCCOCC1(CNCc2cccc(OC)c2)C[C@@H](O)[C@@H](O)C1` (stereo partly specified): the cytotoxicity at 10 µM was 0.994%. Turning to `O=C(c1ccncn1)N1CCC[C@]2(C[C@H](Oc3ncccc3F)CO2)C1`, the cytotoxicity at 10 µM was -0.588%. On to `Cc1nccc(CNC(=O)N(CCCO)C2CCc3ccccc32)n1` (stereo unspecified), for which the cytotoxicity at 10 µM is -27.3%. Regarding `C[C@H](NC(=O)C1(N(C)Cc2ccccc2)Cc2ccccc2C1)C(N)=O`, the cytotoxicity at 10 µM is 0.521%.

As for `Cc1cccc(S(=O)(=O)NC(=O)c2ccc3c(c2)nnn3C)c1`, the cytotoxicity at 10 µM is -8.97%. `COCCn1cnc(-c2cc(C(=O)NC(C)C)c3ccccn23)c1`: the cytotoxicity at 10 µM is -1.03%. Then `Cc1nc(C2CCCN2Cc2nc(C)c(C)o2)no1` (stereo unspecified), with -2.53%. Consider `Cc1cc(NCCN)nc2ccccc12`, for which the cytotoxicity at 10 µM turned out to be 2.09%. In the case of `COc1ccncc1NC(=O)c1[nH]nc(C(C)C)c1Br` it was 4.04%. Turning to `Cc1nnc(CN(C)CC(=O)N2CCCC(C(F)(F)F)C2)n1C` (stereo unspecified), the cytotoxicity at 10 µM is 4.49%. Turning to `Cc1nn(C)c2nc(C3CC3)c(Cl)c(C(=O)O)c12`, the cytotoxicity at 10 µM came to 7.44%. Regarding `FC(F)(F)Cc1noc(CN2CCCC2c2noc(C3CC3)n2)n1` (stereo unspecified), the cytotoxicity at 10 µM was -2.7%. For the compound `O=C(c1ccc[nH]1)N1CCc2onc(COc3cccnc3)c2C1`, the cytotoxicity at 10 µM was -62.6%. In the case of `CN(CC(=O)N1CCCCC1c1nccs1)C1CC1` (stereo unspecified) it was 10.2%; in that of `Cc1cccc(N2N=C(C(=O)NC(C)CCc3ccco3)CCC2=O)c1` (stereo unspecified), -10.1%. With `CCS(=O)(=O)N1CCN(C(=O)NC(C)C)CC2(CC(=O)N(C)C2)C1` (stereo unspecified), the cytotoxicity at 10 µM was determined as 6.62%. Consider `Cc1nc(C(=O)N2CCCCC2)nn1-c1ccccc1Cl`, for which the cytotoxicity at 10 µM is -6.46%. Turning to `O=C(CCc1cccnc1)N1CCC(c2cnccn2)CC1`, the cytotoxicity at 10 µM was -10.4%. `COCC(=O)N1CCC2(C1)c1ccccc1S(=O)(=O)N2CC1CC1` (stereo unspecified): the cytotoxicity at 10 µM was 4.39%.

Consider `Clc1cccc(OCCCN2CCOC(Cn3cncn3)C2)c1` (stereo unspecified), for which the cytotoxicity at 10 µM is -3.78%. For the compound `COCc1nc(C2CC2)nn1-c1cc(Cl)ccc1OC`, the cytotoxicity at 10 µM was -10.2%. Consider `CN1CCCN(C(=O)c2cccc(S(=O)(=O)NCC3(C)COC3)c2)CC1`, for which the cytotoxicity at 10 µM is -6.63%.

As for `CC1CCN(c2nc3cn(-c4ccc5c(c4)OCO5)c(=O)c-3c[nH]2)CC1`, the cytotoxicity at 10 µM was -14%.

`COc1ccc(OCCNCCn2cccn2)cc1`: the cytotoxicity at 10 µM was 2.05%. On to `O=C([C@@H]1CC[C@@H]2[C@@H](CCN2c2ncccn2)O1)N1CCCO1`, for which the cytotoxicity at 10 µM is 8.79%. With `O=C(C1CCC1)N1C[C@@H](c2ccsc2)[C@@H]2CN(C3CCCC3)CC[C@@H]21`, the cytotoxicity at 10 µM is -1.51%.

For the compound `c1cc(-c2c[nH]c([C@@H]3COCCN3Cc3csnn3)n2)ccn1`, the cytotoxicity at 10 µM was determined as 3.07%. Take `COc1ccccc1OCC(=O)NS(=O)(=O)c1ccc(F)cc1F`: the cytotoxicity at 10 µM was 8.68%. Take `CC(C(=O)Nc1cnn(CC(N)=O)c1)c1ccc(Cl)s1` (stereo unspecified): the cytotoxicity at 10 µM was 10.9%. Turning to `OCCn1cc(CN2CCN(CCOc3cccc(F)c3)CC2)cn1`, the cytotoxicity at 10 µM was -10.9%. In the case of `COCCCn1nnc(C2(NC(=O)c3ccccc3)CCCC2)n1`, the cytotoxicity at 10 µM was found to be 9.24%. As to `Cc1ccc2c(c1)OC(C)CN2C(=O)c1c[nH]c(C)cc1=O` (stereo unspecified), the cytotoxicity at 10 µM was 2.36%. For `CCOCC1CN(Cc2ccc3c(c2)OCO3)Cc2ncn(C)c21` (stereo unspecified), the cytotoxicity at 10 µM was 5.61%. On to `Cc1nccn1-c1ncccc1CNC(=O)c1ccc(O)nc1`, for which the cytotoxicity at 10 µM is -7.55%. `CN(Cc1cn2c(n1)CN(CC1CC1)CC2)Cc1ccco1`: the cytotoxicity at 10 µM was determined as 1.39%. In the case of `O=C(CCn1cc(Cl)cn1)N1CCC2(CC1)OCCCC2O` (stereo unspecified), the cytotoxicity at 10 µM was -135%.
